Measurements published in ChEMBL document CHEMBL1124240, “Substrate analogue inhibitors of the IgA1 proteinases from Neisseria gonorrhoeae” (J Med Chem, 1988).
“And” between values parts separate entries of the source, which are not always exact repeats. Identical values can stand only once. Bridge positions count the residues as written; N and C are the ends. Peptide text beside a SMILES is read from it. I, II: the chains in the order shown.

Target: T1, IgA-specific serine endopeptidase autotransporter (Neisseria gonorrhoeae, UniProt P09790)
T1 sequence (P09790 whole entry): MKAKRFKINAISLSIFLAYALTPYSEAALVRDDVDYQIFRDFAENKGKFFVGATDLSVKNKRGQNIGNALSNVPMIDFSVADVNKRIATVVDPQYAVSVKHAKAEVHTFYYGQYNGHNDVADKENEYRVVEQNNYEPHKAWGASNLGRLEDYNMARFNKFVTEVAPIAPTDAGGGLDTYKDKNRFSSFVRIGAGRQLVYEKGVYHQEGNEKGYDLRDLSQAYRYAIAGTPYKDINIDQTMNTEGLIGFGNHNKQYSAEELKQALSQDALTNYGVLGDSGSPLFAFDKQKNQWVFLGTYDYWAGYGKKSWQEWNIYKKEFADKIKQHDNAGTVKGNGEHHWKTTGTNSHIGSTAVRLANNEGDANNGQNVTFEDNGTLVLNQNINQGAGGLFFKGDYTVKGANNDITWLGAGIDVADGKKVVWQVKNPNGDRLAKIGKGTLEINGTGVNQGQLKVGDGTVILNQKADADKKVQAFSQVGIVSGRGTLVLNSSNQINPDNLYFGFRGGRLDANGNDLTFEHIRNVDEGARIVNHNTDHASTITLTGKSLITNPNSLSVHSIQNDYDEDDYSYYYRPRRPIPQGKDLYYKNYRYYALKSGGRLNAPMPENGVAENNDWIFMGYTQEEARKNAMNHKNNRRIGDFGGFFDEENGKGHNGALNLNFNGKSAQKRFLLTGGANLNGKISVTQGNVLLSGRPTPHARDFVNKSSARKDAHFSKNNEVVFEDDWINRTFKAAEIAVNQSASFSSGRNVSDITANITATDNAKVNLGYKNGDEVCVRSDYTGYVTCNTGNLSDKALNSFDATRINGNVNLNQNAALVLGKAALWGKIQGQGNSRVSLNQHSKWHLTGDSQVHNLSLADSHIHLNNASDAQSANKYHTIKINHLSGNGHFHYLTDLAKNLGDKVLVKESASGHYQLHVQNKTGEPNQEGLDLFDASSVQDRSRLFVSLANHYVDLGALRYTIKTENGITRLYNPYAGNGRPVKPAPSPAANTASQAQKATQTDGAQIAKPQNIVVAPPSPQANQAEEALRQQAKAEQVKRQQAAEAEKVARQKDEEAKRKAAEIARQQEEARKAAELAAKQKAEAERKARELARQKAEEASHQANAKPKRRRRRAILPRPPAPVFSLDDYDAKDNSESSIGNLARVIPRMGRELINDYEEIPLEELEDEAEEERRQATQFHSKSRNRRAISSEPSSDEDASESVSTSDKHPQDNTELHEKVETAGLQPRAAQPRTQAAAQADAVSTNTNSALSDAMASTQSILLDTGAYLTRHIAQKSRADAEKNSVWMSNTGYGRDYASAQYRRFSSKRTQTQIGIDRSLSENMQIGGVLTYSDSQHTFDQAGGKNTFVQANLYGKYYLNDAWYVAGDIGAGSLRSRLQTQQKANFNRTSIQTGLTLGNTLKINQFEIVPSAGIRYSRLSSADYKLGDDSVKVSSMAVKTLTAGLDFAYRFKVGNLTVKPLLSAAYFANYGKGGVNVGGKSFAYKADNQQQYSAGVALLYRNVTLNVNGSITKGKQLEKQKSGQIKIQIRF
Assay: Tested for inhibitory activity against IgA1 proteinase assayed in 40% TFE
Procedure, shortened: (§1)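 Buffer contained 40% trifluoroethanol to dissolve the peptide. Type 1 and type 2 N. gonorrhoeae IgA1 proteinases (partially purified) were preincubated with inhibitor for 30 min at 37 °C, then cleaved 125I-labelled monomeric human IgA1. Samples were taken every 10 min over 30 min, boiled and run on SDS-PAGE. Fd/Fc/α-chain segment counts gave percent cleavage, and the rate was taken from the slope.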

**Q.** For `CC(=O)N[C@H](C(=O)N1CCC[C@H]1C(=O)N1CCC[C@H]1C(=O)N[C@@H](CSSC[C@H](NC(=O)[C@@H]1CCCN1C(=O)[C@@H]1CCCN1C(=O)[C@@H](NC(C)=O)[C@@H](C)O)C(=O)N1CCC[C@H]1C(=O)N[C@@H](CO)C(=O)N1CCC[C@H]1C(=O)N[C@@H](CO)C(N)=O)C(=O)N1CCC[C@H]1C(=O)N[C@@H](CO)C(=O)N1CCC[C@H]1C(=O)N[C@@H](CO)C(N)=O)[C@@H](C)O` (I: Ac-TPPCPSPS-NH2 / II: Ac-TPPCPSPS-NH2; disulfide I:4-II:4), which IC50 is on record?
**A.** 170 µM

Target: T1, IgA-specific serine endopeptidase autotransporter
Assay: Tested for inhibitory activity against IgA1 proteinase in 40% TFE
Procedure, shortened: as §1

**Q.** How did the IC50 turn out when `CC(=O)N[C@H](C(=O)N1CCC[C@H]1C(=O)N1CCC[C@H]1C(=O)N[C@@H](CSSC[C@H](NC(=O)[C@@H]1CCCN1C(=O)[C@@H]1CCCN1C(=O)[C@@H](NC(C)=O)[C@@H](C)O)C(=O)N1CCC[C@H]1C(=O)N[C@@H](CO)C(=O)N1CCC[C@H]1C(=O)N[C@@H](CO)C(N)=O)C(=O)N1CCC[C@H]1C(=O)N[C@@H](CO)C(=O)N1CCC[C@H]1C(=O)N[C@@H](CO)C(N)=O)[C@@H](C)O` (I: Ac-TPPCPSPS-NH2 / II: Ac-TPPCPSPS-NH2; disulfide I:4-II:4) was run?
**A.** 200 µM

Target: T1, IgA-specific serine endopeptidase autotransporter
Assay: Tested for inhibitory activity against IgA1 proteinase
Procedure, shortened: (§2)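 Type 1 and type 2 IgA1 proteinases from N. gonorrhoeae, partially purified from cell-free defined-medium cultures and stored at -70 °C. Peptides were in 0.05 M Tris-HCl, pH 7.5, and preincubated with enzyme for 30 min at 37 °C. Substrate was monoclonal monomeric human serum IgA1, 125I-labelled. Samples were taken at 10-min intervals over 30 min and run on SDS-PAGE with autoradiography. Fd, Fc and uncleaved α-chain bands were counted, and the rate came from the slope of percent cleavage versus time.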

**Q.** With Ac-TPPTPSPS-NH2 as the compound, how does the IC50 read?
**A.** 9350 µM and 6680 µM

**Q.** How did the IC50 turn out when `CC(=O)N[C@@H](CSSC[C@H](NC(C)=O)C(=O)N1CCC[C@H]1C(=O)N1CCC[C@H]1C(=O)N[C@H](C(=O)N1CCC[C@H]1C(=O)N[C@@H](CO)C(=O)N1CCC[C@H]1C(=O)N[C@@H](CO)C(N)=O)[C@@H](C)O)C(=O)N1CCC[C@H]1C(=O)N1CCC[C@H]1C(=O)N[C@H](C(=O)N1CCC[C@H]1C(=O)N[C@@H](CO)C(=O)N1CCC[C@H]1C(=O)N[C@@H](CO)C(N)=O)[C@@H](C)O` (I: Ac-CPPTPSPS-NH2 / II: Ac-CPPTPSPS-NH2; disulfide I:1-II:1) was run?
**A.** 1810 µM and 3450 µM

**Q.** For H-TPPTPSPSTPPTPSPS-OH, which IC50 is on record?
**A.** 310 µM

**Q.** `CC(=O)N[C@H](C(=O)N1CCC[C@H]1C(=O)N1CCC[C@H]1C(=O)N[C@H](C(=O)N1CCC[C@H]1C(=O)N[C@@H](CO)C(=O)N1CCC[C@H]1C(=O)N[C@@H](CSSC[C@H](NC(=O)[C@@H]1CCCN1C(=O)[C@H](CO)NC(=O)[C@@H]1CCCN1C(=O)[C@@H](NC(=O)[C@@H]1CCCN1C(=O)[C@@H]1CCCN1C(=O)[C@@H](NC(C)=O)[C@@H](C)O)[C@@H](C)O)C(N)=O)C(N)=O)[C@@H](C)O)[C@@H](C)O` was tested. Which IC50 did it give?
**A.** 3300 µM

**Q.** How did the IC50 turn out when Ac-CPPTPSPS-NH2 was run?
**A.** 310 µM and 120 µM

**Q.** With `CC(=O)N[C@H](C(=O)N1CCC[C@H]1C(=O)N1CCC[C@H]1C(=O)N[C@H](C(=O)N1CCC[C@H]1C(=O)N[C@@H](CSSC[C@H](NC(=O)[C@@H]1CCCN1C(=O)[C@@H](NC(=O)[C@@H]1CCCN1C(=O)[C@@H]1CCCN1C(=O)[C@@H](NC(C)=O)[C@@H](C)O)[C@@H](C)O)C(=O)N1CCC[C@H]1C(=O)N[C@@H](CO)C(N)=O)C(=O)N1CCC[C@H]1C(=O)N[C@@H](CO)C(N)=O)[C@@H](C)O)[C@@H](C)O` as the compound, how does the IC50 read?
**A.** 5150 µM

**Q.** H-TPPTPSPS-NH2 was tested. Which IC50 did it give?
**A.** 400 µM and 180 µM

**Q.** For Ac-TPPTPSPS-OH, which IC50 is on record?
**A.** 1570 µM and 510 µM

**Q.** With Ac-TPPTPSPC-NH2 as the compound, how does the IC50 read?
**A.** 1030 µM and 490 µM

**Q.** H-TPPTPSPS-OH was tested. Which IC50 did it give?
**A.** 260 µM and 500 µM

**Q.** For Ac-TPPTPCPS-NH2, which IC50 is on record?
**A.** 200 µM and 50 µM

Target: IgA-specific serine endopeptidase autotransporter (Neisseria gonorrhoeae) (UniProt P09790)
Sequence (P09790 whole entry): as above
Assay: Percent inhibition was tested against IgA1 proteinase at 0.30 mM
Procedure, shortened: as §2

**Q.** `C[C@H](O)[C@H](NC(=O)[C@@H]1CCCN1C(=O)[C@@H]1CCCN1C(=O)[C@@H](N)[C@@H](C)O)C(=O)N1CCC[C@H]1C(=O)N[C@@H](CO)C(=O)N1CCC[C@H]1C(=O)N[C@@H](CO)C(=O)N[C@H](C(=O)N1CCC[C@H]1C(=O)N1CCC[C@H]1C(=O)N[C@H](C(=O)N1CCC[C@H]1C(=O)N[C@@H](CO)N1CCC[C@H]1C(=O)N[C@@H](CO)C(=O)O)[C@@H](C)O)[C@H](C)O` was tested. Which inhibition did it give?
**A.** 19%

Target: IgA-specific serine endopeptidase autotransporter (Neisseria gonorrhoeae) (UniProt P09790)
Assay: Tested for inhibitory activity against IgA1 proteinase at >2 mM
Procedure, shortened: as §2

**Q.** For `CC(=O)N[C@H](C(=O)N1CCC[C@H]1C(=O)N1CCC[C@H]1C(=O)N[C@H](C(=O)N1CCC[C@H]1C(=O)N[C@@H](CSSC[C@H](NC(=O)[C@@H]1CCCN1C(=O)[C@@H](NC(=O)[C@@H]1CCCN1C(=O)[C@@H]1CCCN1C(=O)[C@@H](NC(C)=O)[C@@H](C)O)[C@@H](C)O)C(=O)N1CCC[C@H]1C(=O)N[C@@H](CO)C(N)=O)C(=O)N1CCC[C@H]1C(=O)N[C@@H](CO)C(N)=O)[C@H](C)O)[C@@H](C)O`, which inhibition is on record?
**A.** 0%
